Assay: Toxicity liver stage against HepG2, at 10uM
Type: cell-based
Set-up: test concentration 10 uM, cell line HepG2-A16-CD81EGFP
Conditions: human, HepG2-A16-CD81EGFP cells; read-out: INHIBITION
Summary of the method: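 Uninfected HepG2-A16-CD81EGFP cells, 3 × 10^3 per well, 1536-well, plated on prespotted compound at 10 μM final, parasite-free screening media added to match infected plates; puromycin 10 μM positive, DMSO 0.5% negative; run in parallel with 48 h PbLuc assay at 37 °C, 5% CO2; viability by CellTiter-Glo luminescence, normalized to controls.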

| Compound | cytotoxicity at 10 µM [%] |
| --- | --- |
| COCCN1CCc2ccccc2NCCC1=O | -2.51 |
| Cc1cc(C)n(CCN2CCN(C(=O)c3cc4ccccc4o3)CC2)n1 | -3.97 |
| Cc1oncc1C(=O)N1CC[C@H]2[C@H](CO[C@@H]2CNS(C)(=O)=O)C1 | 0.0508 |
| CC(C)Cc1nc(OCC(N)=O)c(C#N)c2c1CCC2 | 75.7 |
| COC(=O)CC(c1cnn(C)c1)c1oc(C)cc(=O)c1O (stereo unspecified) | 21.9 |
| O=C(CSc1nc2c(cnn2CCO)c(=O)[nH]1)N1CCCCCC1 | -15.4 |
| CNC(=O)CS(=O)(=O)C1CCN(S(=O)(=O)C2CC2)CC1 | -16.7 |
| NC(=O)c1ccc2c(c1)nc1n2CCN(Cc2ccccc2)C1 | -8.8 |
| CCOCC(=O)N1C[C@@H]2COC[C@H](c3nc(C)no3)[C@@H]2C1 | -11.1 |
| CCn1nc(C)c2nc(C(C)C)nc(NC)c21 | 7.19 |
| COCCNC(=O)c1cc(C(C)C)nc(N2CCCC2)n1 | 5.03 |
| CC(C)C(=O)NCCCn1ncc2c(Cl)cccc21 | -21.6 |
| CC(C)N1CCCC1c1csc(N)n1 (stereo unspecified) | 2.33 |
| Cc1ccc(CN2CCOC(c3cnccn3)C2)s1 (stereo unspecified) | -2.81 |
| CCc1ccccc1CNC(=O)CCc1cnn(C)c1 | -3.09 |
| O=C1CC(C(=O)Nc2nnc(-c3ccoc3)[nH]2)c2ccccc2N1 (stereo unspecified) | 0.841 |
| Cc1noc(C2CCN(C(=O)c3cc(Cl)c(Cl)n3C)CC2)n1 | 10.7 |
| CC(C)c1noc(CNc2ccccc2CC(=O)N(C)C)n1 | -10.6 |
| CC(NC(=O)CCN1CCOC1=O)(c1ccccc1)c1ccccc1 | -10 |
| CC(O)CN(C)c1cc(C(F)(F)F)nc(-c2cccnc2)n1 (stereo unspecified) | -6.68 |
| COc1ncnc(N)c1CNCCc1ccc(-n2cccn2)cc1 | -13.3 |
| CC(C)C(C)N(C)C(=O)COc1ccccc1C#N (stereo unspecified) | -3.28 |
| CC(C)(C)c1nccc(N2CCCCC2CNS(C)(=O)=O)n1 (stereo unspecified) | -2.84 |

| Compound | cytotoxicity at 10 µM [%] |
| --- | --- |
| COc1cc(CNC(=O)Nc2nnc(C3CC3)s2)ccc1O | 31.3 |
| Cn1cnnc1CNC(=O)Nc1ccc(OC2CCC2)c(F)c1 | 1.03 |
| CCCN(C)C(=O)c1cc(S(=O)(=O)NCC)ccc1C | -0.403 |
| CS(=O)(=O)Nc1ccc(CNC(=O)CN2CCc3ccccc32)cc1 | 7.1 |
| CC(CN1CCCC1=O)NC(=O)c1ccc(-c2ccco2)[nH]c1=O (stereo unspecified) | -5.04 |
| Cc1cnn(CCNCC(O)c2cccc(Br)c2)c1 (stereo unspecified) | 1.66 |
| Cc1cccc(N2CCN(C(=O)CN3CCC(C(N)=O)CC3)CC2)c1 | 4.52 |
| Cc1nccn1-c1cc(CNC(=O)N2CCSCC2)ccn1 | -0.613 |
| COCCn1cc(NC(=O)C(C)CCc2ccccc2F)ccc1=O (stereo unspecified) | -3.73 |
| c1coc(-c2nnc(CN(Cc3cccs3)CC3CCCO3)o2)c1 (stereo unspecified) | 5.79 |
| Cn1cc(C(=O)Nc2ccnc(Oc3ccccc3)c2)ccc1=O | -4.5 |
| CCC(NC(=O)c1ccc2[nH]ccc2c1)C(=O)N1CCOCC1 (stereo unspecified) | 5.84 |
| Cc1cc(CNC2(c3ccc(Cl)cc3)CC2)no1 | 1.5 |
| CSCCC(C)NC(=O)CCN1C(=O)CCc2cc(F)ccc21 (stereo unspecified) | 6.79 |
| CCCC(=O)N1CCCCC1C(=O)Nc1ccc(-c2nnc[nH]2)cc1 (stereo unspecified) | 7.65 |
| CCN(CC)c1ccc(C(=O)NCc2cccnc2-n2cncn2)cn1 | 11.7 |
| COc1ccc(NC(=O)C2CCOC2)c(N2CCN(C(C)=O)CC2)n1 (stereo unspecified) | -12.2 |
| CC(O)CN1CCN(C(=O)c2cnn(-c3ccc(Cl)cc3)c2)CC1 (stereo unspecified) | -10.3 |
| Cn1cc(S(=O)(=O)N2CCCC2CC(=O)c2cccs2)cn1 (stereo unspecified) | -8.08 |
| COCCN(Cc1ccc(F)cc1Cl)C(=O)c1ccc(=O)[nH]n1 | 0.469 |
| CC(C)c1noc(CN(Cc2ccccc2F)C2CC2)n1 | -7.96 |
| CC(O)CN1CCN(C(=O)c2cc3ccccc3[nH]c2=O)CC1 (stereo unspecified) | 0.407 |
| Cc1cccc(CN2CC[C@@H]3O[C@@H](C(=O)N4CCN(C)CC4)C[C@@H]32)c1 | 8.01 |

| Compound | cytotoxicity at 10 µM [%] |
| --- | --- |
| O=C(c1ccnnc1)N1CCC2(CC1)CCN(C(=O)c1cccnc1)C2 | -97.8 |
| CSCc1noc(CNC(=O)C2CCN(C(=O)C3CCC3)CC2)n1 | 6.35 |
| COc1ccc(Cc2nc3c([nH]2)CC(C)(C)CNC3=O)c(OC)c1 | -1.02 |
| O=C(c1cnn[nH]1)N(CCCO)Cc1cccnc1 | -2.48 |
| Cc1ccccc1CC(=O)N1CCCn2cncc2C1 | -1.1 |
| O=C(CN1CCOC1=O)N1CC[C@@H](c2ccc3ccccc3c2)[C@H](O)C1 | 0.562 |
| COc1cccc(OCC2CCCN(C(=O)CCCn3cccn3)C2)c1 (stereo unspecified) | 8.12 |
| CC(=O)c1cccc(C(=O)N2C[C@@H](CN3CCCCCC3)[C@@H](CO)C2)c1 | 3.32 |
| CCN(CC)C(=O)[C@@H]1C[C@H](n2cc(-c3cccc(OC)c3)nn2)CN1 | 12.4 |
| Cc1nc[nH]c1CN1CCOC(CCNC(=O)c2ccsc2)C1 (stereo unspecified) | -13.1 |
| C1CCC(c2nnc3sc(C4CCOC4)nn23)C1 (stereo unspecified) | -2.16 |
| Cc1[nH]c2ccc(CNc3cc(C(N)=O)ccn3)cc2c1C | -4.73 |
| O=C(O)C1c2nc[nH]c2CCN1Cc1ccc(-c2ccccc2)s1 (stereo unspecified) | -9.35 |
| COc1ccc(CCN(C)C(C(=O)O)c2ccc(F)c(C)c2)cc1OC (stereo unspecified) | 2.93 |
| Cc1[nH]c2c(C)ccc(C)c2c1CC(=O)NCc1csc(N(C)C)n1 | -6.65 |
| CCOc1ccc(C(=O)N2Cc3cnc(CC(C)C)nc3C2)o1 | 7.18 |
| CCC(C)CN1CCC(n2cc(C3CCCC3)nn2)CC1 (stereo unspecified) | -2.13 |
| COc1cccc(C(C(=O)O)N2CCSCC2)c1F (stereo unspecified) | -12.9 |
| CCc1noc(CN(CC)C(=O)CC2C(=O)NCCN2CC=C(C)C)n1 (stereo unspecified) | 2.24 |
| CSCc1noc(CNC2CCCC(C)(C)C2)n1 (stereo unspecified) | -0.268 |
| Cc1cccc2cc(CN3CCC(O)(CN4CCCC4)CC3)c(=O)[nH]c12 | -14.9 |
| CC(c1ccco1)N(C)Cc1cc2cc3c(cc2[nH]c1=O)OCO3 (stereo unspecified) | 2.59 |
| Nc1nc2c(c(=O)[nH]1)CCN(C(=O)c1cccc3nccnc13)C2 | -11.4 |

| Compound | cytotoxicity at 10 µM [%] |
| --- | --- |
| CC(=O)N1C[C@@H](c2ccsc2)[C@@H]2CN(Cc3ccccc3)CC[C@@H]21 | 6.76 |
| CC1CN(Cc2cccnc2)CCN1c1ccc2nncn2n1 (stereo unspecified) | -11.1 |
| Cc1nn(C)c(C)c1CCC(=O)N1CCCC(n2cccn2)C1 (stereo unspecified) | -6.69 |
| CCc1cnc(CN(C(C)=O)C2CCN(CCc3ccccc3)C2)o1 (stereo unspecified) | -8.17 |
| Cc1nnc2n1CCN(C(=O)CN(C)Cc1ccccc1)C2 | -4.56 |
| CC(=O)N1CCN(C(=O)c2csc(-c3ccc(C)cc3C)n2)CC1 | -18.8 |
| CC(C)c1noc(CN2CCN(C(=O)c3ccc(F)cc3)CC2)n1 | -9.73 |
| c1ccc(-c2noc(CCCN3CCCC3Cn3cncn3)n2)cc1 (stereo unspecified) | -2.06 |
| Cn1ccnc1CN1CCN(CC(=O)NCc2cccs2)CC1 | -8.25 |
| COc1c(CNCc2ccc(Cn3ccnc3)cc2)c(C)nn1C | -25.1 |
| CC(Cn1ccnc1)NC(=O)NCCc1cccnc1 (stereo unspecified) | -12.1 |
| Cc1cccc(NC2CCN(C(=O)Nc3ccncc3)CC2)n1 | -17.1 |
| COc1ccc2cc(C(=O)N3CCCC3Cn3cc(C)cn3)[nH]c2c1 (stereo unspecified) | -0.743 |
| CN(Cc1cnn(C)c1)C(=O)C1CCCN1Cc1ccccn1 (stereo unspecified) | -25.8 |
| Cc1cnn(C2CCCN(C(=O)c3ccc(Cn4ccnc4)cc3)C2)c1 (stereo unspecified) | 2.54 |
| Cc1cc(C(=O)N2CCCC(n3cncn3)C2)nn1C (stereo unspecified) | -0.776 |
| COc1ccccc1CCNC(=O)N1CCC(n2cncn2)CC1 | 0.428 |
| CC(C)c1nc2n(n1)CC(NCc1nc(C3CC3)no1)CC2 (stereo unspecified) | -7.59 |
| COc1cccc(C(=O)N2CCCC(CNS(C)(=O)=O)C2)c1 (stereo unspecified) | -17.9 |
| O=C1NCCN1C1CCN(Cc2nc(-c3ccoc3)no2)CC1 | -9.06 |
| Cc1nnc2n1CCN(C(=O)c1cc(C)n(-c3ccccn3)c1C)C2 | 0.765 |
| COc1cc(C(=O)N(Cc2cnn(C)c2)C(C)C)ccc1OCC(N)=O | -5.45 |
| O=C(CN1CCOC(Cn2cccn2)C1)NCCc1ccc(F)cc1 (stereo unspecified) | -15.6 |

| Compound | cytotoxicity at 10 µM [%] |
| --- | --- |
| O=C(C1CCS(=O)(=O)C1)N1CCN(c2cnccn2)CC1 (stereo unspecified) | -6.66 |
| CN(C)c1cc(C(=O)N2CCN(S(C)(=O)=O)CC2)ccn1 | -4.46 |
| CC(C)=CCN1CCOC(Cn2nc(C)cc2C)C1 (stereo unspecified) | -9.93 |
| Cc1cccc2c1OCCC2NCc1c(C)nn(C)c1N(C)C (stereo unspecified) | -5.72 |
| Cc1cc(C)n2cc(CN3CCCC3Cn3nc(C)nc3C)nc2n1 (stereo unspecified) | 4.91 |
| Cc1cnn(C2CCCN(C(=O)c3ccnc(N(C)C)c3)C2)c1 (stereo unspecified) | 5.15 |
| CCOC1CCN(C(=O)c2cnn(-c3ccccc3Cl)c2)CC1 | -9.78 |
| COc1cc(C)nc(N2CCN(C(=O)c3ccccc3C)CC2)n1 | -2.18 |
| CCc1nc(C2CCCN2CCn2cncn2)no1 (stereo unspecified) | -8.13 |
| CCOc1ccc(Br)cc1C1CCCN1 (stereo unspecified) | 5.01 |
| O=C(c1cccnc1)N1CCC2(CC1)CCN(c1ccsc1)C2=O | 6.84 |
| CC(C)CN1CCO[C@H]2CCN(c3cnccn3)CC[C@@H]21 | 2.31 |
| O=C(c1cccnc1)N1CCC2(CC1)COCCN(c1ncccn1)C2 | 2.66 |
| COCC1CC2(CCN(c3ccc(C)nn3)CC2)CN1C(C)C (stereo unspecified) | -112 |
| CCCN1CCC(c2nc3ccc(-c4ccncc4)cn3n2)CC1 | -117 |
| Cn1ccnc1CN1CCC2(CC1)CCN(c1ccccc1)C2=O | -9.06 |
| c1csc(CN2CCO[C@H]3[C@H](OCCN4CCCC4)CC[C@@H]32)n1 | -7.32 |
| Cc1cccc(CO[C@@H]2CC[C@H]3[C@H]2OCCN3Cc2ccsc2)n1 | -16.3 |
| O=c1cc(Cn2cncn2)nc2n1CCCN(CCN1CCCC1)C2 | 2.78 |

From ChEMBL document CHEMBL4513216, “Probing the Open Global Health Chemical Diversity Library for Multistage-Active Starting Points for Next-Generation Antimalarials” (ACS Infect Dis, 2020)
